# ChEMBL document CHEMBL1122724, “Synthesis and kinetic studies of protease substrates containing the 1-methyl-6-aminoquinolinium ion as a fluorogenic leaving group” (J Med Chem, 1984)
# Legend:
# [1] = target: Serine protease 1 (Homo sapiens) (UniProt P07477); assay: (§1) Ratio of Kcat to Km of the compound; conditions: Sus scrofa
# [2] = target: Serine protease 1 (Homo sapiens) (UniProt P07477); assay: Kinetic constant was determined from the initial rates of enzymatic hydrolysis by the Lineweaver-Burke method against trypsin enzyme at a concentration of 1.0 uM; conditions: Sus scrofa
# Outline: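 Trypsin, active-site titrated with p-nitrophenyl p-guanidinobenzoate, was used in 46 mM Tris-HCl pH 8.1 containing 11 mM CaCl2 at 25 °C. Hydrolysis was monitored by fluorescence, with excitation/emission 410/550 nm for MAQ+ and 355/550 nm for 6-AQ. Initial rates were fitted by the Lineweaver–Burk method.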
# [3] = tested on: C[C@H](NC(=O)CCC(=O)O)C(=O)N[C@@H](C)C(=O)N[C@@H](C)C(=O)Nc1ccc2ncccc2c1; assay: (§2) Kinetic constant was determined from the initial rates of enzymatic hydrolysis by the Lineweaver-Burke method against elastase at a concentration of 1.4 uM; format: protein assay
# Outline: (§3)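 Porcine pancreatic elastase assayed in 67 mM Tris-HCl pH 8.8 at 37 °C in a thermostatted cuvette. Specific activity was checked with orcein-elastin before each experiment. Leaving-group fluorescence was read at 410/550 nm (MAQ+) or 355/550 nm (6-AQ). Kinetic constants came from initial rates by Lineweaver–Burk analysis.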
# [4] = tested on: C[C@H](NC(=O)OCc1ccccc1)C(=O)N[C@@H](C)C(=O)Nc1ccc2c(ccc[n+]2C)c1; assay: as §2; format: protein assay; outline: as §3
# [5] = tested on: C[C@H](NC(=O)OCc1ccccc1)C(=O)N[C@@H](C)C(=O)N[C@@H](C)C(=O)Nc1ccc2c(ccc[n+]2C)c1; assay: as §2; format: protein assay; outline: as §3
# [6] = target: Chymotrypsinogen B (Homo sapiens) (UniProt P17538); assay: as §1; conditions: Sus scrofa
# Chain of Chymotrypsinogen B (Homo sapiens) (P17538 34-164 limits assumed, other chains not shown): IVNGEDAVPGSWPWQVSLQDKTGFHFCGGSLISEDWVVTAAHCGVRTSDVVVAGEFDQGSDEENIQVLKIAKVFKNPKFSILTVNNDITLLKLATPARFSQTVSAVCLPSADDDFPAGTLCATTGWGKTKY
# Chain of Chymotrypsinogen B (Homo sapiens) (P17538 167-263 limits assumed, other chains not shown): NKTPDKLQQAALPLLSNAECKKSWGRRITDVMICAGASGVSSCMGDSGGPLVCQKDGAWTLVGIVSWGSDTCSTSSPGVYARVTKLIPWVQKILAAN
# [7] = target: Chymotrypsinogen B (Homo sapiens) (UniProt P17538); assay: Kinetic constant was determined from the initial rates of enzymatic hydrolysis by the Lineweaver-Burke method against alpha-chymotrypsin enzyme at a concentration of 2.0 uM; conditions: Sus scrofa
# Outline: (§4)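 Chymotrypsin assayed in 50 mM Tris-HCl pH 8.0 with 10 mM CaCl2 at 25 °C. Active enzyme was titrated with 2-nitro-4-carboxyphenyl diphenylcarbamate. Product release was followed fluorimetrically, with excitation 410 nm and emission 550 nm for MAQ+, and 355/550 nm for 6-AQ. Constants were taken from initial hydrolysis rates by Lineweaver–Burk plots.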
# [8] = tested on: C[n+]1cccc2cc(NC(=O)[C@H](Cc3ccccc3)NC(=O)OCc3ccccc3)ccc21; assay: Kinetic constant was determined from the initial rates of enzymatic hydrolysis by the Lineweaver-Burke method against chymotrypsin enzyme at a concentration of 2.0 uM; conditions: Sus scrofa; outline: as §4
# [9] = as §1
# [10] = target: Pancreatic elastase (Sus scrofa) (UniProt P08419+P00772); assay: as §2; format: protein assay; outline: as §3
# Chain of Serine protease 1 (Homo sapiens) (P07477 whole entry): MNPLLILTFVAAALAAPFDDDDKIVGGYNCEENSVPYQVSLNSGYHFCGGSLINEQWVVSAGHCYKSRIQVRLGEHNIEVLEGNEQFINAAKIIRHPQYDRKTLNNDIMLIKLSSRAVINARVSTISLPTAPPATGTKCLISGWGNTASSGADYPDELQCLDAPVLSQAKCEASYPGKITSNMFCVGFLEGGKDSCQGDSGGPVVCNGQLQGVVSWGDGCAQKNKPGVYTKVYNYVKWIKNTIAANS
# Chain of Pancreatic elastase (Sus scrofa) (from UniProt P08419+P00772) (P00772 whole entry, looked up): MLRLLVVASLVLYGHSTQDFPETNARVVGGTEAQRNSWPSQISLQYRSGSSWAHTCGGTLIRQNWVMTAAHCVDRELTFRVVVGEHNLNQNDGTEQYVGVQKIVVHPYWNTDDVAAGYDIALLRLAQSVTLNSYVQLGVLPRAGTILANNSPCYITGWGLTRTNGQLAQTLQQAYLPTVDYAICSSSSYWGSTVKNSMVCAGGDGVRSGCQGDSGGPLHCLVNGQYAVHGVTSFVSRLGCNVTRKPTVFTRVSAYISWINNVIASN
# Chain of Pancreatic elastase (Sus scrofa) (from UniProt P08419+P00772) (P08419 whole entry, looked up): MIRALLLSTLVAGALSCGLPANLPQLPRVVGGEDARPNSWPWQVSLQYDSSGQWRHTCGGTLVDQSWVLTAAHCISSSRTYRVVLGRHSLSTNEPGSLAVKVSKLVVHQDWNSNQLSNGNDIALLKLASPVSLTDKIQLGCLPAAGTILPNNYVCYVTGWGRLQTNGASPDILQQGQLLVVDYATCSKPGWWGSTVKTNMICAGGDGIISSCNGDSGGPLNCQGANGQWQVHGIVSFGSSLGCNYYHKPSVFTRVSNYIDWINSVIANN
molecule,measurement,setting,value
C[n+]1cccc2cc(NC(=O)C(CCCN=C(N)N)NC(=O)c3ccccc3)ccc21 (stereo not drawn),Ratio,[1],636 M⁻¹ s⁻¹
same,k cat,[2],0.14 s⁻¹
Pancreatic elastase (Sus scrofa) (from UniProt P08419+P00772),Km,[3],500 µM
same,Km,[4],4170 µM
same,Km,[5],230 µM
C[n+]1cccc2cc(NC(=O)[C@H](Cc3ccccc3)NC(=O)OCc3ccccc3)ccc21,Ratio,[6],2220 M⁻¹ s⁻¹
same,k cat,[7],0.4 s⁻¹
N=C(N)NCCCC(NC(=O)c1ccccc1)C(=O)Nc1ccc2ncccc2c1 (stereo not drawn),Ratio,[1],1500 M⁻¹ s⁻¹
same,k cat,[2],0.6 s⁻¹
O=C(O)CCCC(=O)N[C@@H](Cc1ccccc1)C(=O)Nc1ccc2ncccc2c1,Ratio,[6],79 M⁻¹ s⁻¹
same,k cat,[7],0.14 s⁻¹
Chymotrypsinogen A (Bos taurus) (from UniProt P00766),Km,[8],180 µM
C[C@H](NC(=O)OCc1ccccc1)C(=O)N[C@@H](C)C(=O)N[C@@H](C)C(=O)Nc1ccc2c(ccc[n+]2C)c1,Ratio,[9],4740 M⁻¹ s⁻¹
same,k cat,[10],1.09 s⁻¹
C[C@H](NC(=O)CCC(=O)O)C(=O)N[C@@H](C)C(=O)N[C@@H](C)C(=O)Nc1ccc2ncccc2c1,Ratio,[9],3400 M⁻¹ s⁻¹
same,k cat,[10],1.7 s⁻¹
C[C@H](NC(=O)OCc1ccccc1)C(=O)N[C@@H](C)C(=O)Nc1ccc2c(ccc[n+]2C)c1,Ratio,[9],10 M⁻¹ s⁻¹
same,k cat,[10],0.043 s⁻¹
